Reference: ChEMBL document CHEMBL1147539, “Synthesis and biological evaluation of novel, selective, nonsteroidal glucocorticoid receptor antagonists” (Bioorg Med Chem Lett, 2004)

What was measured:
Glucocorticoid receptor [1] = biological target: T1, Glucocorticoid receptor (Homo sapiens, UniProt P04150); test: Displacement of [3H]dexamethasone from human Glucocorticoid receptor (GR)
T1 sequence (P04150 whole entry): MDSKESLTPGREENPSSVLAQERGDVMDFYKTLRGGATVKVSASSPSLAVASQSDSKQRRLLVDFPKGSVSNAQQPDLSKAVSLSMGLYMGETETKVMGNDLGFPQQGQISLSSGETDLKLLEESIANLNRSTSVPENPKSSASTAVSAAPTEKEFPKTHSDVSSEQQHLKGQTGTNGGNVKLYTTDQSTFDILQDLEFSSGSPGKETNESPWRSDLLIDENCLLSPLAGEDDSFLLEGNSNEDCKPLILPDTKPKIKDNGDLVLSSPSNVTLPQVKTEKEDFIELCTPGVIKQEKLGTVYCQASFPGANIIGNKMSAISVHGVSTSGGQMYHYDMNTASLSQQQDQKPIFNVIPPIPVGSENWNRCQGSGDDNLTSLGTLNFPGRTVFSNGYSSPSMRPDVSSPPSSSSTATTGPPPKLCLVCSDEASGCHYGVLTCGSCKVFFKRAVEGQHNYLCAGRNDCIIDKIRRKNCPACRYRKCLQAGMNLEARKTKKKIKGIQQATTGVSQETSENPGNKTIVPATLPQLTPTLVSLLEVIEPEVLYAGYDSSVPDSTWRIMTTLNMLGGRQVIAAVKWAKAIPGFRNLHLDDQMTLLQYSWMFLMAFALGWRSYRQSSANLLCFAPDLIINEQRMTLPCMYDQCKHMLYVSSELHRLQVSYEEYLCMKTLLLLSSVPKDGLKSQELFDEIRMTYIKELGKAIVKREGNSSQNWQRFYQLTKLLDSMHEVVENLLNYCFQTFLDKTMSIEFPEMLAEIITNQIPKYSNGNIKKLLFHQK

Glucocorticoid receptor [2] = biological target: T1, Glucocorticoid receptor; test: Effect on human Glucocorticoid receptor (GR) in a whole cell assay to measure functional cellular GR-antagonism (GRAF)
[3] = biological target: T2, Mineralocorticoid receptor (Homo sapiens, UniProt P08235); test: Displacement of [3H]aldosterone from human Mineralocorticoid receptor
T2 sequence (P08235 whole entry): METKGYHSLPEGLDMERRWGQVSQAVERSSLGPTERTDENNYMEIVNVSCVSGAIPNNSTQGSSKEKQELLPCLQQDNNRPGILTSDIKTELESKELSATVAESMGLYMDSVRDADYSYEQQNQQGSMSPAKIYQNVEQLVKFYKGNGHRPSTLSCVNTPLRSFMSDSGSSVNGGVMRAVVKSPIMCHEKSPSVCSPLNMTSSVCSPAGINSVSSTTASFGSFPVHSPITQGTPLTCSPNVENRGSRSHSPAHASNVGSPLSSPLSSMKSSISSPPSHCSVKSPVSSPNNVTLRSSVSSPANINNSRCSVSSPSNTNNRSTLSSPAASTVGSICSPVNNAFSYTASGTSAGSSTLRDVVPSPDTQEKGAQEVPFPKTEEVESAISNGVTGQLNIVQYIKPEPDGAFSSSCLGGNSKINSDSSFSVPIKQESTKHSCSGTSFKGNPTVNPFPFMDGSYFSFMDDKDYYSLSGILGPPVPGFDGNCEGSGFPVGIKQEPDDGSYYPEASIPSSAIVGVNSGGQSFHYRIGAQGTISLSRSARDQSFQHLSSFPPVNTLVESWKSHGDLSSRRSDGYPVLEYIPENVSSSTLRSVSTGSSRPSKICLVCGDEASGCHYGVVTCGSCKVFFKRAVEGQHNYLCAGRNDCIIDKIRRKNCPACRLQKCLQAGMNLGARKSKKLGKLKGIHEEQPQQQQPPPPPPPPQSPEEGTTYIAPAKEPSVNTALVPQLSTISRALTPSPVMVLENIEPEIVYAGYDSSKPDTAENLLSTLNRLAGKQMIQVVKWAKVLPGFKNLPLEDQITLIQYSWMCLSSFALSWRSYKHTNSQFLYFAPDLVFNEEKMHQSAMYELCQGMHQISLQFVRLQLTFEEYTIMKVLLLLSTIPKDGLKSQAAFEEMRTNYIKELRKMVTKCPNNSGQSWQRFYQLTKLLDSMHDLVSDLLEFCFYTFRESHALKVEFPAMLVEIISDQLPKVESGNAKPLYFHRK
Procedure, shortened: (§1)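 Human steroid receptor (PR, MR, AR, ERα) binding measured by radioligand displacement, with IC50s determined in duplicate. Values without a range come from a single experiment, and values with a range are geometric means of repeat experiments.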

Androgen receptor = biological target: T3, Androgen receptor (Homo sapiens, UniProt P10275); test: Displacement of [3H]mibolerone from human Androgen receptor
T3 sequence (P10275 whole entry): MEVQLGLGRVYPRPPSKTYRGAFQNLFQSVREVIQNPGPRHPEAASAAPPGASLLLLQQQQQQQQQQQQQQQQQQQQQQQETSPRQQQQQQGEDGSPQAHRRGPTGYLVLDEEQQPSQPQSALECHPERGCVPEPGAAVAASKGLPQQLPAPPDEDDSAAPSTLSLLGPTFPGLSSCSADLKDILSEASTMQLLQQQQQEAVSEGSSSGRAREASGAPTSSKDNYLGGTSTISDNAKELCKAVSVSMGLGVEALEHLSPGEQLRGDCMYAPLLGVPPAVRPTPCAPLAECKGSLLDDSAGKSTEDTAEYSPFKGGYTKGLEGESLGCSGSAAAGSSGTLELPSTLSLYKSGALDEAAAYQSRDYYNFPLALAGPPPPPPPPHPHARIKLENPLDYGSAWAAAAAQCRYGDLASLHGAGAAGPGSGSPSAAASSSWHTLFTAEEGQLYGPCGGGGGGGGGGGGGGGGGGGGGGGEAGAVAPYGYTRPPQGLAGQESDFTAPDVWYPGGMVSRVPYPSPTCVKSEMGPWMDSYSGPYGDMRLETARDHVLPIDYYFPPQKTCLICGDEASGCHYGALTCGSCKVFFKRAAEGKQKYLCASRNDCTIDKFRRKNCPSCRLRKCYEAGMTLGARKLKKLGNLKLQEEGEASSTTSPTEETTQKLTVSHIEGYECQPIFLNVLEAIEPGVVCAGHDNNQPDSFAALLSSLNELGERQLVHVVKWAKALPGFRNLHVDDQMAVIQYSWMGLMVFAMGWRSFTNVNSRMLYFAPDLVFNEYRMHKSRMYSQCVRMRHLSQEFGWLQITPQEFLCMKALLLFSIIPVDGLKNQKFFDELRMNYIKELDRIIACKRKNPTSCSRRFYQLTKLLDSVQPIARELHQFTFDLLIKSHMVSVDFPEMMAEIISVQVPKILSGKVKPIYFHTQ

Progesterone receptor = biological target: T4, Progesterone receptor (Homo sapiens, UniProt P06401); test: Displacement of [3H]progesterone from human Progesterone receptor; procedure, shortened: as §1
T4 sequence (P06401 whole entry): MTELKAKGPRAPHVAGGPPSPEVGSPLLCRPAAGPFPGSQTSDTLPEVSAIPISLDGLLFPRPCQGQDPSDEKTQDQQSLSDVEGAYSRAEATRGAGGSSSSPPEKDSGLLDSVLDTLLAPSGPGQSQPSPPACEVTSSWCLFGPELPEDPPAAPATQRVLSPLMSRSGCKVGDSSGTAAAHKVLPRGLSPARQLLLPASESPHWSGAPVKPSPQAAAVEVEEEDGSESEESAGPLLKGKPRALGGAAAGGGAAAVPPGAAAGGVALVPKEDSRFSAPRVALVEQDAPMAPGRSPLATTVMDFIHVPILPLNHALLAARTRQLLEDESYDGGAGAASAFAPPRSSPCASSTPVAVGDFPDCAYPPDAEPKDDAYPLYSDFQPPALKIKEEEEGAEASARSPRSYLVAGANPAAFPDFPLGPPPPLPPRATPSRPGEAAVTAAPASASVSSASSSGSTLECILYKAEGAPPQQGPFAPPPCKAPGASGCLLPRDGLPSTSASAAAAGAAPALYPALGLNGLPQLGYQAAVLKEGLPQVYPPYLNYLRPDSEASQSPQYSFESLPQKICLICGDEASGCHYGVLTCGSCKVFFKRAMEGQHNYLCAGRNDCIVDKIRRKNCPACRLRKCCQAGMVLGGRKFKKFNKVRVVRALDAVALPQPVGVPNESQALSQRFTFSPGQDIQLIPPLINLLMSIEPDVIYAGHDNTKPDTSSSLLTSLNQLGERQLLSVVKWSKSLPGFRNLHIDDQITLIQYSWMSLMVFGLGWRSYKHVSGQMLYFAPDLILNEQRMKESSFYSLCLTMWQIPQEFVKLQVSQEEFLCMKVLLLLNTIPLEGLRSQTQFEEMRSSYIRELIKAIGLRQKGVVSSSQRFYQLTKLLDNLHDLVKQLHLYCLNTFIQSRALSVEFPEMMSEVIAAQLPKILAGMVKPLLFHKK

Glucocorticoid receptor [4] = biological target: T1, Glucocorticoid receptor; test: Displacement of [3H]dexamethasone from human Glucocorticoid receptor (GR); Value ranges from 1428-1433 nM
Procedure, shortened: (§2)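 Binding to human GR; IC50 reported as the geometric mean of two experiments (three for some values), each run in duplicate, with the range of the experiments given.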

Glucocorticoid receptor [5] = biological target: T1, Glucocorticoid receptor; test: Displacement of [3H]dexamethasone from human Glucocorticoid receptor (GR); […]
Glucocorticoid receptor [6] = biological target: T1, Glucocorticoid receptor; test: Displacement of [3H]dexamethasone from human Glucocorticoid receptor (GR); Value ranges from 159-161 nM; procedure, shortened: as §2
Glucocorticoid receptor [7] = biological target: T1, Glucocorticoid receptor; test: Displacement of [3H]dexamethasone from human Glucocorticoid receptor (GR); Value ranges from 5-6 nM; procedure, shortened: as §2
Glucocorticoid receptor [8] = biological target: T1, Glucocorticoid receptor; test: Displacement of [3H]dexamethasone from human Glucocorticoid receptor (GR); Value ranges from 3-4 nM; procedure, shortened: as §2
Glucocorticoid receptor [9] = biological target: T1, Glucocorticoid receptor; test: Displacement of [3H]dexamethasone from human Glucocorticoid receptor (GR); Value ranges from 378-814 nM
Estrogen receptor = biological target: T5, Estrogen receptor (Homo sapiens, UniProt P03372); test: Displacement of [3H]estradiol from human estrogen receptor alpha; procedure, shortened: as §1
T5 sequence (P03372 whole entry): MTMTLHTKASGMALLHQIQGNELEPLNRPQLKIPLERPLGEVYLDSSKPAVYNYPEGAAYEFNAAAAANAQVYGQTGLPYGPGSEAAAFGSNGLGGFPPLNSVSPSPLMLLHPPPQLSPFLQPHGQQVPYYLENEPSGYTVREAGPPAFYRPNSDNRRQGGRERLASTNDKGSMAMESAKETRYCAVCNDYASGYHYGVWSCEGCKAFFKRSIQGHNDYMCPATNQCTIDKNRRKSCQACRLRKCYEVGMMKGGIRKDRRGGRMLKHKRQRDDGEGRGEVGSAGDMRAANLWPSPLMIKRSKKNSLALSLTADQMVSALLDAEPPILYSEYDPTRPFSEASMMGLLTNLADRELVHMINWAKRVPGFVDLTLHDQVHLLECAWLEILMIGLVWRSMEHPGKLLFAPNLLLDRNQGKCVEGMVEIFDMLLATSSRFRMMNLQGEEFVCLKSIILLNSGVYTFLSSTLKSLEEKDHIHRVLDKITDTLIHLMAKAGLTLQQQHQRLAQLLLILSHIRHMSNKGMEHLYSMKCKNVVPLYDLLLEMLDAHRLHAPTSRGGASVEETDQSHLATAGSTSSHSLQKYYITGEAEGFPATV

Glucocorticoid receptor [10] = biological target: T1, Glucocorticoid receptor
Glucocorticoid receptor [11] = biological target: T1, Glucocorticoid receptor; remark: listed apart in the source

COc1cccc2c1-c1ccc(NS(C)(=O)=O)cc1C(c1cc(C)cc(C)c1)O2 (stereo unspecified)
IC50 (Glucocorticoid receptor [1]): 2 nM
IC50 (Glucocorticoid receptor [2]): 78 nM
IC50 [3]: 1220 nM
IC50 (Androgen receptor): > 10000 nM

COc1cccc2c1-c1ccc(NS(C)(=O)=O)cc1C(c1cccc(C)c1)O2 (stereo unspecified)
IC50 (Glucocorticoid receptor [1]): 1 nM
IC50 (Glucocorticoid receptor [2]): 21 nM
IC50 [3]: 333 nM
IC50 (Progesterone receptor): 236 nM
IC50 (Androgen receptor): > 10000 nM

COc1cccc2c1-c1ccc(NS(C)(=O)=O)cc1C(c1ccccn1)O2 (stereo unspecified)
IC50 (Glucocorticoid receptor [4]): 1430 nM

COc1cccc2c1-c1ccc(NS(C)(=O)=O)cc1C(C1CCCCC1)O2 (stereo unspecified)
IC50 (Glucocorticoid receptor [2]): 630 nM
IC50 (Glucocorticoid receptor [5]): 47 nM

CCC(=O)Nc1ccc2c(c1)C(c1ccccc1)Oc1cccc(OC)c1-2 (stereo unspecified)
IC50 (Glucocorticoid receptor [6]): 160 nM
IC50 (Glucocorticoid receptor [2]): 124 nM

COc1cccc(C2Oc3cccc(OC)c3-c3ccc(NS(C)(=O)=O)cc32)c1 (stereo unspecified)
IC50 (Glucocorticoid receptor [2]): 122 nM
IC50 (Glucocorticoid receptor [7]): 6 nM

COc1cccc2c1-c1ccc(NS(C)(=O)=O)cc1C(c1ccc(Cl)c(Cl)c1)O2 (stereo unspecified)
IC50 (Glucocorticoid receptor [2]): 378 nM
IC50 (Glucocorticoid receptor [8]): 3 nM

CNc1cccc(C2Oc3cccc(OC)c3-c3ccc(NS(C)(=O)=O)cc32)c1 (stereo unspecified)
IC50 (Glucocorticoid receptor [1]): 23 nM
IC50 (Glucocorticoid receptor [2]): 180 nM

CCCCCC1Oc2cccc(OC)c2-c2ccc(NS(C)(=O)=O)cc21 (stereo unspecified)
IC50 (Glucocorticoid receptor [1]): 21 nM

COc1cccc2c1-c1ccccc1C(c1ccccc1)O2 (stereo unspecified)
IC50 (Glucocorticoid receptor [1]): 10000 nM
IC50 (Glucocorticoid receptor [2]): 1910 nM

COc1cccc2c1-c1ccc(NS(C)(=O)=O)c(Br)c1C(c1ccccc1)O2 (stereo unspecified)
IC50 (Glucocorticoid receptor [9]): 519 nM
IC50 (Glucocorticoid receptor [2]): 430 nM
IC50 [3]: 454 nM
IC50 (Progesterone receptor): 10000 nM
IC50 (Estrogen receptor): 2280 nM

COc1cccc2c1-c1ccc(NS(C)(=O)=O)cc1C(c1ccc(Oc3ccccc3)cc1)O2 (stereo unspecified)
IC50 (Glucocorticoid receptor [1]): 63 nM
IC50 (Glucocorticoid receptor [2]): 847 nM

COc1cccc2c1-c1ccc(NS(C)(=O)=O)cc1C(c1ccccc1)O2 (stereo unspecified)
IC50 (Glucocorticoid receptor [2]): 87 nM
IC50 [3]: 22900 nM
IC50 (Glucocorticoid receptor [5]): 19 nM
IC50 (Estrogen receptor): > 10000 nM
IC50 (Androgen receptor): 6530 nM

CCS(=O)(=O)Nc1ccc2c(c1)C(c1ccccc1)Oc1cccc(OC)c1-2 (stereo unspecified)
IC50 (Glucocorticoid receptor [2]): 251 nM
IC50 (Glucocorticoid receptor [5]): 62 nM

COc1cccc2c1-c1ccc(NS(=O)(=O)c3ccccc3)cc1C(c1ccccc1)O2 (stereo unspecified)
IC50 (Glucocorticoid receptor [10]): 146 nM
IC50 (Glucocorticoid receptor [2]): 137 nM

COc1cccc2c1-c1ccc(NS(C)(=O)=O)cc1C(c1ccsc1)O2 (stereo unspecified)
IC50 (Glucocorticoid receptor [2]): 43 nM
IC50 (Glucocorticoid receptor [11]): 11 nM
